High-throughput results (PubChem BioAssay)
procasp3 activ: activators of human procaspase-3 D3A mutant, primary screen, biochemical, absorbance, PC-3 D3A mutant, single concentration | Caspase-3 (Homo sapiens), P42574 | recombinant procaspase-3 D3A, Ac-DEVD-pNA absorbance 405 nm | activation, % at 8.5 µM | actives 0.11% (n = 330,000) | AID 463141, 2010;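 active = activation above the mean of all tested compounds plus 3 SD, cut at about 21% in these data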
Target sequence (P42574 whole entry D9A/D28A/D175A): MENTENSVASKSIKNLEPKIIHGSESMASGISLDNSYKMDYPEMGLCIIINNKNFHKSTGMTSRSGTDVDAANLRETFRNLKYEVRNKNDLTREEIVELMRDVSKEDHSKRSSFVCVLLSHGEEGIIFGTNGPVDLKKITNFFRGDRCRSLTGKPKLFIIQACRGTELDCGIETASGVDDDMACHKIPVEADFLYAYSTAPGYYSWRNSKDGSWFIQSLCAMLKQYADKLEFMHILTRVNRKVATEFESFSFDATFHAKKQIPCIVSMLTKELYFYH
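Assay system: Procaspase-3 D3A mutant, all three cleavage aspartates alanine. Buffer or medium: Zinc-free HEPES saline buffer with Triton X-100. Times: 1 h compound preincubation, 2 h substrate hydrolysis at 25 °C. Measured by: 405 nm absorbance of p-nitroaniline, reads at 0 and 120 min. Read-out basis: percent activation relative to control range. Replicates: singlicate.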
CHT PAM: CHT positive allosteric modulators, primary screen, cell-based, membrane potential dye, choline EC20; CHT-expressing cells; active compounds read high; LV-AA mutant CHT in HEK293 cells; AID 488977, 2010; actives 0.49% (n = 310,000); B-score at 10 µM;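 active = initial fluorescence not abnormally high and integrated response B-score, plate-corrected, over 3 SD above library mean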
CHT inh: inhibitors of human choline transporter CHT | High affinity choline transporter 1 (Homo sapiens), Q9GZV3 | CHT-expressing cells, membrane potential dye, choline response; active compounds read low | B-score at 10 µM | actives 0.86% (n = 310,000) | AID 488975, 2010;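 active = B-score over 3 SD under the library average, and starting fluorescence ratio not unusually high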;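 also: choline stimulus applied at its EC90 after an EC20 pre-addition; B-score computed on integrated fluorescence ratio after choline addition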
procasp7 counter: procaspase-7 activators, primary screen, counter-screen for procaspase-3 activator project, biochemical, absorbance, HTS, human; Caspase-7 (Homo sapiens), P55210; recombinant procaspase-7, Ac-DEVD-pNA absorbance 405 nm; D23A/D198A/D206A triple mutant, cannot self-cleave; scale: DMSO 0, 5 µM enzyme 100; activation, % at 8.5 µM; actives 0.093% (n = 330,000);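 active = percent activation above the screen-wide mean plus 3 SD, cut at about 25% in these data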
Target sequence (P55210 whole entry D23A/D198A/D206A): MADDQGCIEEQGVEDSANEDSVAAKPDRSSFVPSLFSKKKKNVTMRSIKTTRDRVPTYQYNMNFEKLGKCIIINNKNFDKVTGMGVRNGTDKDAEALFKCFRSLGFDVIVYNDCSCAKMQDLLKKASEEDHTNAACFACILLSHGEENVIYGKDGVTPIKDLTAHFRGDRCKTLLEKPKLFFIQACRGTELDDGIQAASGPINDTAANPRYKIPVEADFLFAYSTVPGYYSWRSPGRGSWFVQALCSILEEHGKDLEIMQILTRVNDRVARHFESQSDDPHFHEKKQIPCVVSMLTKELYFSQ
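Material: Procaspase-7 triple mutant (PC-7 D3A) | Quantity: 2 µM procaspase-7 mutant as dispensed | Reagent: DEVD-pNA substrate | Times: 1 h preincubation, 2 h reaction | Technique: 405 nm absorbance of p-nitroaniline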
CHT inh conf: CHT inhibitors, confirmation, cell-based, membrane potential dye, duplicate; shares compounds with CHT inh; actives 70% (n = 2,400); AID 493221, 2011; CHT-expressing cells, choline membrane potential dye; LV-to-AA substituted CHT, HEK293 cells; CHT activity remaining % of control (active compounds read low), % at 10 µM;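 active = choline transporter activity left, mean of duplicates at 10 µM, below buffer-only control mean minus 3 SD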;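 also: depolarization triggered by choline at its EC90 following an EC20 pre-addition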
HEK293 MPD ctr: membrane potential effects in parental HEK293, counter-screen for CHT inhibitor project, cell-based, membrane potential dye; shares compounds with CHT inh; AID 493222, 2011; actives 4% (n = 2,400); membrane potential ratio readout (active if shifted either direction beyond buffer ±3SD; no single direction) at 10 µM; choline response; active = decrease or increase beyond buffer ±3SD;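 also: parental cells lack the transporter so any hit is non-specific; ratio is peak minus trough fluorescence over baseline after EC90 choline challenge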
Each line names hits and unclear results; the compound was inactive in the other large screens (follow-up assays come after a bar, where shown). Sampled rows, rich in hits. Any-hit rate of the full collection: about 1.3%.

O=C(O)CC1=C(Nc2ccccc2)C(=O)N(c2ccccc2)C1c1ccc(Br)cc1 (stereo unspecified)	CHT inh -5.9 | CHT inh conf 25% | HEK293 MPD ctr inactive
CCOc1cc(C(=O)Nc2ccc(S(=O)(=O)NC3=NCCCCC3)cc2)cc(Br)c1OC	none
CCCCCN1CN(S(=O)(=O)c2cccs2)c2nc3ccccc3nc21	none
CCN(CCCNC(=O)Cn1ncc2c([nH]c3ccc(C)cc32)c1=O)Cc1ccccc1	none
Cc1noc(C)c1COC(=O)c1ccccc1Sc1ccccc1C#N	CHT inh -6.1 | CHT inh conf inactive | HEK293 MPD ctr inactive
COc1cc2c(cc1OC)C(CCc1ccccc1)=NCC2	none
Cc1ccc(-c2cc(C(=O)NCCCn3ccnc3)c3cc(Br)ccc3n2)o1	CHT inh -9.2 | CHT inh conf 24% | HEK293 MPD ctr inactive
CSc1nnc(-c2sccc2OCc2ccc(C)cc2)n1C	CHT inh -5.3 | CHT inh conf 67% | HEK293 MPD ctr -9.8
COc1ccc(NS(=O)(=O)c2cccc(C(=O)NCCCN3CCOCC3)c2)cc1	none
Cc1ccccc1CCN1CCCC(CN(C)C(=O)c2ccc3ncccc3c2)C1 (stereo unspecified)	none
COc1cc(C(=O)N/N=C(\C)c2ccc3c(c2)OCO3)cc(OC)c1OC	none
CN1CCc2c(sc(NC(=O)c3ccc(S(=O)(=O)N4CCCC4)cc3)c2C(N)=O)C1	none
CC(C)c1ccc(/C=C(\NC(=O)c2ccccc2)C(=O)NCCCn2ccnc2)cc1	CHT inh -8.2 | CHT inh conf 23% | HEK293 MPD ctr inactive
CC(C)(C)NC(=O)CSc1nc(O)cc(=O)[nH]1	none
O=C(CCc1nc2ccccc2c(=O)[nH]1)NNC(=O)c1ccc(F)cc1	none (no result: CHT PAM, CHT inh)
c1ccc(CN2C3=NCCN3c3ccccc32)cc1	none
CN1CCCN(C(=O)c2cc(-c3ccc(Cl)c(Cl)c3Cl)nc3ccccc23)CC1	CHT inh -8 | CHT inh conf inactive | HEK293 MPD ctr inactive
CCOc1cc(C(c2c(O)nc(SC)[nH]c2=O)c2c(O)nc(SC)[nH]c2=O)ccc1O	none
C=C(C)CSc1nnc(CCCCCNC(=O)OC(C)(C)C)o1	CHT inh -6 | CHT inh conf 68% | HEK293 MPD ctr inactive
N#Cc1ccccc1Sc1ccccc1C(=O)OCC(N)=O	none
Cc1nn2c(N3CCN(C)CC3)c3c(nc2c1-c1ccccc1)CCCC3	CHT inh -9.6 | CHT inh conf 32% | HEK293 MPD ctr inactive
Clc1c(-c2nnc3n2CCCCC3)sc2ccccc12	CHT inh -5.3 | CHT inh conf 36% | HEK293 MPD ctr -8.5
C[N+](C)(CC#Cc1ccccc1)CC(=O)c1ccccc1	none
Cn1c(-c2sc3ccccc3c2Cl)n[nH]c1=S	CHT inh -5.1 | CHT inh conf 50% | HEK293 MPD ctr inactive
CCCCn1nc2cc(C(=O)NC3CCCc4ccccc43)ccc2c1OCC (stereo unspecified)	CHT inh -9.6 | CHT inh conf 21% | HEK293 MPD ctr inactive
NC(=O)c1ccc(C2SCC(=O)N2Cc2ccccc2)cc1 (stereo unspecified)	CHT inh -6.3 | CHT inh conf inactive | HEK293 MPD ctr inactive
COc1cc(/C=N/NC(=O)c2ccccn2)ccc1OC(=O)c1cccs1	none
CC1CN(S(=O)(=O)c2ccc(C(=O)N(C)C3CCCCC3)cc2)CC(C)O1 (stereo unspecified)	none (no result: CHT PAM, CHT inh)
CC(C)(C)OC(=O)NCCCCCc1nnc(SCC(N)=O)o1	CHT inh -6.3 | CHT inh conf inactive | HEK293 MPD ctr inactive
CCN1CCCC1CNC(=O)c1ccc2c(c1)N(Cc1cccc(Cl)c1)C(=O)c1ccccc1S2(=O)=O (stereo unspecified)	CHT inh -12 | CHT inh conf 28% | HEK293 MPD ctr inactive
CCOC(=O)c1ccc2nc(NC(=O)C(C)C)sc2c1	none
Cc1[nH]c2ccc(Cl)cc2c(=O)c1CN1CCCC1	none
COc1ccc(/C=C/C(=O)NC2CCCCCCC2)cc1S(=O)(=O)N1CCOCC1	CHT inh -7.6 | CHT inh conf 20% | HEK293 MPD ctr inactive
CCCCn1nc2cc(C(=O)N[C@H](C)C3CCCCC3)ccc2c1OCC	CHT inh -11 | CHT inh conf 5.4% | HEK293 MPD ctr inactive
C=CCn1c(SCc2ccc(F)cc2)nc2c1c(=O)[nH]c(=O)n2C	CHT inh -6 | CHT inh conf inactive | HEK293 MPD ctr inactive
CCOC(=O)c1oc2nc(CC(C)C)c3c(c2c1N)CCCC3	CHT inh -11 | CHT inh conf 13% | HEK293 MPD ctr inactive
CC1CCCCC1NC(=O)Cn1nnc(-c2ccc(Cl)cc2)n1 (stereo unspecified)	CHT inh -6.3 | CHT inh conf 66% | HEK293 MPD ctr inactive
CC1CN(C(=O)CCC(=O)NC(C)c2ccccc2)c2cc(Cl)ccc2O1 (stereo unspecified)	none | CHT inh conf 24% | HEK293 MPD ctr inactive
Cn1nccc1C(=O)OCC(=O)Nc1cccc(Cl)c1	none (no result: CHT PAM, CHT inh)
CCOC(=O)c1c(NC(=O)CSc2nnc(-c3ccccc3)o2)sc(C(C)=O)c1C	none
O=C(Cn1ncc2c1-c1ccccc1OC2)N(Cc1ccco1)C1CCCCC1	CHT inh -4.9 | CHT inh conf inactive | HEK293 MPD ctr inactive
O=C(NC(=S)NNC(=O)c1cccs1)c1ccc(Br)o1	CHT inh -7.5 | CHT inh conf 43% | HEK293 MPD ctr inactive
COc1ccccc1C(c1c(O)nc(SC)[nH]c1=O)c1c(O)nc(SC)[nH]c1=O	none | CHT inh conf inactive | HEK293 MPD ctr inactive
COc1ccc(-n2cccc2/C=C2\C(=N)N3N=C(C(C)C)SC3=NC2=O)cc1	CHT inh -6.1 | CHT inh conf inactive | HEK293 MPD ctr inactive
CCN(C(=O)C1CCCN1S(=O)(=O)c1ccc2c(c1)n(C)c(=O)c(=O)n2C)c1ccccc1 (stereo unspecified)	none
Cc1cccc(CC(Cc2nc3ccccc3[nH]2)c2nc3ccccc3[nH]2)c1 (stereo unspecified)	CHT inh -9 | CHT inh conf 59% | HEK293 MPD ctr inactive
Cc1ccc(CSc2nnc(CCNC(=O)OC(C)(C)C)o2)cc1	CHT inh -5.3 | CHT inh conf 69% | HEK293 MPD ctr inactive
C=Cn1cc[n+](CC(=O)C(C)(C)C)c1	none
COc1ccc(NC(=O)CN2CCN(C(=S)NC3CCCC3)CC2)cc1	CHT inh -6.3 | CHT inh conf inactive | HEK293 MPD ctr inactive
